Data published in ChEMBL document CHEMBL4627345, “Anti-inflammatory effect and inhibition of nitric oxide production by targeting COXs and iNOS enzymes with the 1,2-diphenylbenzimidazole pharmacophore” (Bioorg Med Chem, 2020).
The source made the active and inactive calls. The calls are words filed in the database; no cut-off is given here.

Columns and labels:
[1] = target: T1, Nitric oxide synthase, inducible (Mus musculus) (UniProt P29477); test: Inhibition of iNOS in mouse macrophages assessed as reduction in LPS-induced nitric oxide production at 50 uM incubated for overnight by griess assay relative to control
T1 sequence (whole entry): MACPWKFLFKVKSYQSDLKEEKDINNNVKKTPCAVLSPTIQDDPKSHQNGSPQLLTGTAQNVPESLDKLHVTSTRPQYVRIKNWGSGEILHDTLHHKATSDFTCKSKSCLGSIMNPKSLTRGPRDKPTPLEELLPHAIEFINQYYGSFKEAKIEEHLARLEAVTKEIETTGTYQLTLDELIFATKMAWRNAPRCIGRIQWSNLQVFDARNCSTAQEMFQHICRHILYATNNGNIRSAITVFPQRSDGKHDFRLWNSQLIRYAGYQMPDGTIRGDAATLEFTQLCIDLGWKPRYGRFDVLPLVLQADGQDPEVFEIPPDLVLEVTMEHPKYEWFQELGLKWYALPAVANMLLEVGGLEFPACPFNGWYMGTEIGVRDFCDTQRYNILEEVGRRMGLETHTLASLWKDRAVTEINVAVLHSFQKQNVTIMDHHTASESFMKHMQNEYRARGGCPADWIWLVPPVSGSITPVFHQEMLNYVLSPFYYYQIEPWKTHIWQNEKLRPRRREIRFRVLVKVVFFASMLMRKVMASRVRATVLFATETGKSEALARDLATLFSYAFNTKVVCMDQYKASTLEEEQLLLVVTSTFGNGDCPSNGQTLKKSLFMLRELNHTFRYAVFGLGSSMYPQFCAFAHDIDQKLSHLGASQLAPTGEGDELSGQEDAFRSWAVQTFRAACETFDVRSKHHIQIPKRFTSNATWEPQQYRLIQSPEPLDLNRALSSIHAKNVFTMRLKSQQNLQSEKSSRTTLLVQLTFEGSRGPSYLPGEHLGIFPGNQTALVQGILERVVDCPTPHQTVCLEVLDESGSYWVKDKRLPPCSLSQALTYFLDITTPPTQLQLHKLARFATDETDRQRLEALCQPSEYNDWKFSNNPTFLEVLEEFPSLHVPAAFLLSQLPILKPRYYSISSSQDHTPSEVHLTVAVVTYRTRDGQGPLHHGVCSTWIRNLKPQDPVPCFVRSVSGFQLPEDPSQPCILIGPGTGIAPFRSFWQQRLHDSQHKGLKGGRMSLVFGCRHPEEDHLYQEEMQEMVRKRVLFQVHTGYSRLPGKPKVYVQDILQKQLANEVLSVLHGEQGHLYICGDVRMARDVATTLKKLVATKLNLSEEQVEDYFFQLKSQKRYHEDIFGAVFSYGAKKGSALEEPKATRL
In short: (§1)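 Murine macrophages seeded at 4 x10^4 per well with compound at 50 or 100 µM, with or without LPS (100 ng/mL), overnight under standard conditions. Supernatant mixed 1:1 with Griess reagent and read at 570 nm. Nitrite quantified from a NaNO2 standard curve. Triplicates in three independent experiments.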

Rattus norvegicus = test: Antiinflammatory activity in Wistar rat assessed as inhibition of carrageenan-induced paw edema formation at 100 mg/kg, po administered 1 hr before carrageenan stimulation and measured after up to 6 hrs relative to control; type: functional
In short: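 Male Wistar rats (250–300 g), N = 5 per group, dosed orally 1 h before 0.1 mL of 1% carrageenan in physiological saline was injected into the right paw. Paw volume was read by plethysmometer at 0, 1, 2, 3, 4, 5 and 6 h. Edema was taken as the right-minus-left paw volume difference. % inhibition = (untreated − treated)/untreated × 100 at each time point.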

[2] = target: T2, Prostaglandin G/H synthase 1 (Bos taurus) (UniProt O62664); test: Inhibition of bovine COX1 at 100 uM using arachidonic acid as substrate preincubated for 5 mins followed by substrate addition and measured after 5 mins by […]-based fluorescence assay relative to control
T2 sequence (whole entry): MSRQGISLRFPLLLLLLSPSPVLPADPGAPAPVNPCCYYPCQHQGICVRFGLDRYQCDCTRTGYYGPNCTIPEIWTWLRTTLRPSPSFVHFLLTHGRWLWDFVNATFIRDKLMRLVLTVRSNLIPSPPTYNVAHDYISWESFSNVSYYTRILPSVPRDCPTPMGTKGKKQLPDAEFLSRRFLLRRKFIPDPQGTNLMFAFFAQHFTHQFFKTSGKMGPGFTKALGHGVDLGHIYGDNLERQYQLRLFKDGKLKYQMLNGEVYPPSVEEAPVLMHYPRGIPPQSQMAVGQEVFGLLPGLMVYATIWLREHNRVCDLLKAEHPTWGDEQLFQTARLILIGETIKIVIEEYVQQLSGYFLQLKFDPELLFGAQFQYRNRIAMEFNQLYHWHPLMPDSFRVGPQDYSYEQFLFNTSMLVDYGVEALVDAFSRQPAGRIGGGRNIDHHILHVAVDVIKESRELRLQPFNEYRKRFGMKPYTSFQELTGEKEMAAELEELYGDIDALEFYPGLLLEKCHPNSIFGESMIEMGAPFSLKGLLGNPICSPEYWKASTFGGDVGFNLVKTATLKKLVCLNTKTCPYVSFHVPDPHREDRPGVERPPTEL
In short: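 Bovine COX-1 preincubated 5 min in buffer with compound (100 µM) or SC-560 as reference. ADHP and arachidonic acid then added, and resorufin fluorescence read after 5 min (ex 530–540 / em 585–595 nm). Resorufin arises from ADHP reacting with the COX-derived PGG2.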

RAW264.7 = test: Cytotoxicity against mouse RAW264.7 cells assessed as reduction in cell viability at 500 uM measured after 24 hrs by MTT assay; type: cell-based; conditions: raw264.7, 24 h
In short: (§2)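 RAW 264.7 murine macrophages grown in RPMI-1640 with 10% heat-inactivated FBS at 37 °C, 5% CO2. Cells seeded at 4 x10^4 per well and exposed 24 h to 0–500 µM compound (DMSO 0.2% final). Medium replaced with 0.5 mg/mL MTT for 4 h, formazan dissolved in isopropanol, absorbance read at 570 nm. Triplicates in three independent experiments.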

[3] = Cytotoxicity against mouse RAW264.7 cells assessed as cell viability at 100 uM measured after 24 hrs by MTT assay relative to control; type: cell-based; conditions: read-out: Activity; in short: as §2
[4] = Selectivity index, ratio of inhibition of human recombinant COX-2 at 100 uM to inhibition of bovine COX-1 at 100 uM
In short: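 SI is COX-2/COX-1 activity ratio. Percent inhibition at 100 µM: human recombinant COX-2 (15 min preincubation) and bovine COX-1 (5 min preincubation). Fluorometric ADHP/arachidonic acid read-out after 5 min.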

[5] = target: T1, Nitric oxide synthase, inducible (Mus musculus); test: Inhibition of iNOS in mouse macrophages assessed as reduction in LPS-induced nitric oxide production at 100 uM incubated for overnight by griess assay relative to control; in short: as §1
[6] = target: T3, Prostaglandin G/H synthase 2 (Homo sapiens, UniProt P35354); test: Inhibition of human recombinant COX-2 using arachidonic acid as substrate preincubated for 15 mins followed by substrate addition and measured after 5 mins by […]-based fluorescence assay
T3 sequence (P35354 whole entry): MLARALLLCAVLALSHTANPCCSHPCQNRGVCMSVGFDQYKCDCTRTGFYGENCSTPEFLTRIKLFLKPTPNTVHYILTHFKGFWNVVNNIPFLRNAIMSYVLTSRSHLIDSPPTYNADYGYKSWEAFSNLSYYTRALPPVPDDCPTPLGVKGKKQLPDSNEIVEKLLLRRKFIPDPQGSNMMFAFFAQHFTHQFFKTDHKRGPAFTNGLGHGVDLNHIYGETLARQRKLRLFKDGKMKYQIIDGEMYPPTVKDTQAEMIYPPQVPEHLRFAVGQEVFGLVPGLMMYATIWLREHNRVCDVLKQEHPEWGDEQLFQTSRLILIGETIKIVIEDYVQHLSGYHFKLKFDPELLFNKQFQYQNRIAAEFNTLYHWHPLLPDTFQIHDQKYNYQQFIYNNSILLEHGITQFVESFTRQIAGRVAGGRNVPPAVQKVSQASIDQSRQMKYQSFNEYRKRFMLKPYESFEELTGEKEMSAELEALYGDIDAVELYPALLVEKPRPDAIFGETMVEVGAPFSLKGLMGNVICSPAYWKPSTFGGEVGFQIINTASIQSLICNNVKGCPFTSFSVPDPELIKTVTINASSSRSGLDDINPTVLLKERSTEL
In short: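 Human recombinant COX-2 preincubated 15 min in buffer with compound (100 µM) or DuP-697 as reference. ADHP and arachidonic acid then added, and resorufin fluorescence read after 5 min (ex 530–540 / em 585–595 nm).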

[7] = Cytotoxicity against mouse RAW264.7 cells assessed as cell viability at 500 uM measured after 24 hrs by MTT assay relative to control; type: cell-based; conditions: read-out: Activity; in short: as §2

SMILES | inhibition [1] [%] | inhibition (Rattus norvegicus) | inhibition [2] [%] | Activity (RAW264.7) | viability at 24 h, 100 µM [3] [%] | Selectivity Index [4] | inhibition [5] [%] | IC50 [6] [µM] | inhibition in vivo at 100 mg/kg (Rattus norvegicus) [%] | viability at 24 h, 500 µM [7] [%]
O=[N+]([O-])c1ccc(-n2c(-c3ccccc3)nc3ccccc32)cc1 | 38.1 | Active | 40.6 | Toxic | > 90 | 1.05 | 44 | 162 | – | –
CC(=O)Nc1ccc(-n2c(-c3ccc(Br)cc3)nc3ccccc32)cc1 | 77.3 | Active | 48.7 | – | > 90 | 0.58 | 83.6 | – | – | –
O=[N+]([O-])c1ccc(-n2c(-c3ccc(Cl)cc3)nc3ccccc32)cc1 | 53.2 | Active | 17.6 | Toxic | > 90 | 1.37 | 53.9 | – | – | –
O=C(O)c1ccc(-c2nc3ccccc3n2-c2ccc([N+](=O)[O-])cc2)cc1 | 32.6 | Active | 31 | Toxic | > 90 | 1.06 | 46.2 | – | – | –
CC(=O)Nc1ccc(-n2c(-c3ccc(Cl)cc3)nc3ccccc32)cc1 | 75.9 | Active | 47.4 | – | > 90 | 0.51 | 86.4 | – | – | –
Cc1ccc(-c2ncc(Cl)cc2-c2ccc(S(C)(=O)=O)cc2)cn1 [ETORICOXIB] | 79.8 | – | 23.4 | – | – | 2.68 | 87.3 | – | 35 | –
CC(=O)Nc1ccc(-c2nc3ccccc3n2-c2ccc(NC(C)=O)cc2)cc1 | 10.1 | Active | 59.5 | – | > 90 | 0.53 | 15.3 | – | – | –
Nc1ccc(-n2c(-c3ccc(Br)cc3)nc3ccccc32)cc1 | 62.5 | Active | 62.3 | – | > 90 | 0.11 | 74.2 | – | – | ≥ 80
O=[N+]([O-])c1ccc(-n2c(-c3ccc(Br)cc3)nc3ccccc32)cc1 | 46.5 | – | 18.3 | Toxic | > 90 | 2.77 | 45.8 | 102 | 42 | –
CC(C)Cc1ccc(C(C)C(=O)O)cc1 (stereo not drawn) [IBUPROFEN] | 82.1 | – | 56.6 | – | – | – | 83.7 | – | 42 | –
O=[N+]([O-])c1ccc(-c2nc3ccccc3n2-c2ccc([N+](=O)[O-])cc2)cc1 | 22.4 | – | 29.3 | – | ≤ 90 | 1.63 | 33.8 | – | 42 | ≤ 90
N#Cc1ccc(-c2nc3ccccc3n2-c2ccc([N+](=O)[O-])cc2)cc1 | 24.4 | Active | 29 | Toxic | > 90 | 1.63 | 46 | – | – | –
